From PubChem BioAssay
ARFGAP1 inh = inhibitors of rat ARFGAP1 GAP activity, primary screen, biochemical, fluorescence polarization, GDP tracer | ADP-ribosylation factor GTPase-activating protein 1 (Rattus norvegicus), Q62848 | inhibition, % at 16.5 µM | actives 0.26% (n = 360,000) | Arfgap1-stimulated ARF1 GTP hydrolysis, GDP FP detection;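 active = inhibition above a per-plate limit, mean inhibition of low control wells plus 3 SD, cut at about 25% in these data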;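 note: 0% = DMSO wells with enzyme and 100% = wells lacking Arfgap1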
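Assay system: purified rat His6-Arfgap1 residues 1-136 (GAP domain); Reagent: human Δ17 ARF1 bound to GTP; Dosing: 16.5 µM single point, 1.26% DMSO; Times: GTP hydrolysis reaction 2 h at 25 °C; Signal: FP, GDP Alexa 633 tracer displaced from anti-GDP antibody, 620/688 nm; Measure: % inhibition from polarization.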
C2C12 statin = suppressors of statin myotoxicity in C2C12 myotubes, primary screen, cell-based, single point, plate reader; C2C12 myotubes + simvastatin, ATP luminescence, 48 h; scaled: DMSO 0, geranylgeraniol control 100; rescue of ATP level, % at 7.49 µM; actives 0.78% (n = 330,000);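 active = mean ATP rescue above about 67%, or every replicate alone reaching that limit, limit read from the data, passing the limit was not always enough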;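 note: myotubes were challenged with 10 µM simvastatin during compound exposure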
APOBEC3G inh = APOBEC3G DNA deaminase inhibitors, primary screen, biochemical, fluorescence, single-stranded DNA substrate, uHTS; DNA dC->dU-editing enzyme APOBEC-3G (Homo sapiens), Q9HC16; recombinant A3G, ssDNA deamination FAM/TAMRA fluorescence; inhibition, % at 20 µM; actives 0.28% (n = 330,000);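 active = inhibition of at least 40% at 20 µM, with no more than 30% in the related APOBEC3A deaminase screen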;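 note: plate controls were DMSO wells with A3G for no effect and wells lacking A3G enzyme for full effect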
ASAP1 inh = inhibitors of human ASAP1 ArfGAP activity, primary screen, biochemical, fluorescence polarization. actives 0.19% (n = 360,000). ASAP1-stimulated ARF1 GTP hydrolysis, GDP FP detection. Arf-GAP with SH3 domain, ANK repeat and PH domain-containing protein 1 (Homo sapiens), …. inhibition, % at 16.5 µM; in the data active = inhibition above about 25%;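 note: 0% = vehicle with enzyme and substrate and 100% = no enzyme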
Target sequence (Q9ULH1 325-724 limits assumed): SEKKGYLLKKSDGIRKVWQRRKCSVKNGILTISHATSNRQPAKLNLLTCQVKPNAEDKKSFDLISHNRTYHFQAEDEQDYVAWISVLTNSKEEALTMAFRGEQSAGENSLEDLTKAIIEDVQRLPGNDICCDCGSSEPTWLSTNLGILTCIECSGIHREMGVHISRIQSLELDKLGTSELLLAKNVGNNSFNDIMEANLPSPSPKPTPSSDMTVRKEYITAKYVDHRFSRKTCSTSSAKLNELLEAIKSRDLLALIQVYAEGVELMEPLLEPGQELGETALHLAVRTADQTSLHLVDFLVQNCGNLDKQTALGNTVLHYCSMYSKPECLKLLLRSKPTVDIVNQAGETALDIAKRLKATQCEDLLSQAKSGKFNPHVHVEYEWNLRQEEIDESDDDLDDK
SUMO Mot1 rescue = yeast Mot1-301 growth rescue at high temperature, primary screen, SUMOylation pathway inhibitor project, S. cerevisiae, ATP luminescence, 38.5C; S. cerevisiae Mot1-301 growth rescue; percent above DMSO median, 100 means doubled; growth rescue, % at 18.8 µM; actives 1% (n = 320,000); AID 2716, 2010;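 active = every valid replicate shows activation above 250% relative to neutral control wells; inactive = the rest, any valid replicate at or below 250%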;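 note: OY570 slx delta 5 strain wells were the positive control but not used for scaling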
APOBEC3A inh = APOBEC3A ssDNA deaminase inhibitors, primary screen, selectivity assay for APOBEC3G inhibitor project, biochemical, FAM/TAMRA oligo cleavage fluorescence. recombinant A3A, FAM/TAMRA ssDNA deamination fluorescence. actives 0.41% (n = 330,000). inhibition, % at 20 µM. DNA dC->dU-editing enzyme APOBEC-3A (Homo sapiens), P31941;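 active = at least 40% inhibition at 20 µM here, with at most 30% in a related deaminase screen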;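 note: plate controls were A3A with DMSO for no effect and wells lacking A3A enzyme for full effect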
ARFGAP1 inh conf = ARFGAP1 inhibitor hit confirmation, biochemical, fluorescence polarization, triplicate; ARFGAP1-stimulated ARF1 GTP hydrolysis, GDP tracer FP; inhibition, % at 16.5 µM; actives 30% (n = 890); shares compounds with ARFGAP1 inh;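 active = average inhibition over triplicates above the hit cutoff set in the earlier primary screen, cut at about 25% in these data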;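 note: 0% = Arfgap1 plus ARF1-GTP with DMSO and 100% = wells lacking Arfgap1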
The depositor's hits bear a star; nt = no result given. An excerpt weighted towards active compounds, which were near 2.1% of everything screened.

SMILES	ARFGAP1 inh	C2C12 statin	APOBEC3G inh	ASAP1 inh	SUMO Mot1 rescue	APOBEC3A inh	ARFGAP1 inh conf
CN1CCN(Cc2cc(C(C)(C)C)c(O)c(C(C)(C)C)c2)CC1	26*	-8	0	7	-15	1	6
S=C(NCCc1ccccc1)N1Cc2cc(Br)ccc2-n2nncc2C1	1	6	nt	1	nt	nt	nt
CN1CC[C@]23c4c5ccc(O)c4OC2[C@H](O)C=CC3[C@H]1C5 (stereo not given in full)	-2	3	2	1	nt	0	nt
S=C(NCCc1ccccc1)N1Cc2ccc(Br)cc2-n2nncc2C1	26*	15	nt	2	nt	nt	5
COC(=O)[C@H]1[C@H](CO)[C@H]2Cn3c(ccc(C4=CCCC4)c3=O)[C@@H]1N2CC1CCCCC1	nt	-10	nt	nt	nt	nt	nt
CCOP(=O)(OCC)C(O)c1cccc([N+](=O)[O-])c1 (stereo not given)	26*	nt	-6	11	-3	-2	-1
